One assay has as its target T1, OSBP (Homo sapiens, UniProt P22059).
T1 sequence (P22059 1-807): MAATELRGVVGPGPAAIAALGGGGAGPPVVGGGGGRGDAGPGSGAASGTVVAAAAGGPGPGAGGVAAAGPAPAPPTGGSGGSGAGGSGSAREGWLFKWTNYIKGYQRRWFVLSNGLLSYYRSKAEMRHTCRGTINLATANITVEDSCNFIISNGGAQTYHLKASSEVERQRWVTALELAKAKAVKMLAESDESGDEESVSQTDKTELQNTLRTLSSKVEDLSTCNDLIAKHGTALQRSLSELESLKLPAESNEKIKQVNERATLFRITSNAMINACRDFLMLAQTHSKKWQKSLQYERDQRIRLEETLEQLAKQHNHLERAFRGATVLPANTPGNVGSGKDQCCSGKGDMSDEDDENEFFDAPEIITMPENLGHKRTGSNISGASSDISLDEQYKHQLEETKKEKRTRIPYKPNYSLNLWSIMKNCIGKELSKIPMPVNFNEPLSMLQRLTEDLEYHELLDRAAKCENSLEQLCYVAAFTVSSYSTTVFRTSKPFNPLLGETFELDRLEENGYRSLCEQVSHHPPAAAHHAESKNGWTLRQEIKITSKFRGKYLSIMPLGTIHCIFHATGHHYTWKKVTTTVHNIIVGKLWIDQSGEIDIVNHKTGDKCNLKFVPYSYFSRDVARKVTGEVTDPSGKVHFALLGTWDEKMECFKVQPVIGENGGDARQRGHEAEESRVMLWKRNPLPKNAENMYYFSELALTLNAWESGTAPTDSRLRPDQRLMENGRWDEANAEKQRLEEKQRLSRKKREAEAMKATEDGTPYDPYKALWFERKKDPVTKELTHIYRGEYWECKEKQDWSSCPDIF
The assay can be described thus: OSBP localization by immunofluorescence microscopy, A549. Format: cell-based. The following applies: A549 cells. The gist of the method:
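Cells on coverslips were grown 72 h, then given test compound or vehicle (4 h for HCT-116). They were fixed 10 min in 3.7% formaldehyde/PBS and permeabilised 5 min in 0.5% Triton X-100. Blocking used Image-iT FX, then 1% BSA/PBS. Rabbit anti-OSBP (N-terminus) and mouse anti-p230 were applied overnight at 4 °C, then Alexa Fluor secondaries for 60 min with Hoechst 33258. Imaging was by confocal microscopy.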

Assay [1] concerns HCT-116 p21^−/− cells stably transfected with shOSBP or shNT. The assay can be described thus: OSBP shRNA knockdown and dose-shift experiment. Format: cell-based, human. The settings on record: 72 h. The gist of the method: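 HCT-116 p21−/− cells were stably transfected with OSBP-targeting or nontargeting shRNA in the pSIREN-RetroQ vector. […] Values are mean ± s.d. of 3–4 experiments, compared with shNT cells by two-tailed Student's t-test.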

Structures are written as SMILES.

For the compound `COc1ccc(C(=O)O[C@H]2[C@H](O[C@@H]3[C@@H](OC(C)=O)[C@H](O[C@H]4C[C@H]5[C@@H]6CC=C7C[C@@H](O)CC[C@]7(C)[C@H]6CC[C@]5(C)[C@@]4(O)[C@H](C)C(=O)CCC(C)C)OC[C@@H]3O)OC[C@@H](O)[C@@H]2O)cc1` [OSW-1], at OSBP, the OSBP localization entry is “dispersal or vesiculation of OSBP”.

Turning to `CC(C)=CCC/C(C)=C/Cc1c(O)cc(/C=C/c2cc(O)c3c(c2)C[C@@H]2C(C)(C)[C@H](O)[C@H](O)C[C@@]2(C)O3)cc1O` [schweinfurthin A], in assay [1], the “Sensitization by OSBP shRNA knockdown (GI50 shift shOSBP vs shNT)” value is given as “nine”.
